pPAFAH inh – inhibitors of human plasma PAF acetylhydrolase (pPAFAH). Q13093. recombinant pPAFAH, FP-rhodamine probe fluorescence polarization. inhibition, % at 3.39 µM. 330,000 compounds, 1.5% hits;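 active = inhibition above the mean inhibition across the screen plus 3 SD, cut at about 25% in these data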;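 note: inhibitors block binding of the rhodamine activity-based probe so polarization drops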
Target sequence (Q13093 whole entry, looked up): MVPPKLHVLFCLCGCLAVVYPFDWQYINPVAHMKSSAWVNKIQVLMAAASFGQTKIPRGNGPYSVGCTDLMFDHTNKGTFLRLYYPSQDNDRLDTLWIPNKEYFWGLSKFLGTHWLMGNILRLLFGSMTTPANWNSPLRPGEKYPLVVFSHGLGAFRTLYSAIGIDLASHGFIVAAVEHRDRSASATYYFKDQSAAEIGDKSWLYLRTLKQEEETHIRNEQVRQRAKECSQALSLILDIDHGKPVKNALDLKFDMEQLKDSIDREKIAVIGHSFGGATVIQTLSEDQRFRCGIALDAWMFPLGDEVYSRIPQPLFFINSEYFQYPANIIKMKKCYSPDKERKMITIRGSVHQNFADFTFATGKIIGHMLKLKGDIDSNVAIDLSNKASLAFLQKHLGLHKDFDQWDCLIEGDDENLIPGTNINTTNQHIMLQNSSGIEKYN
PAFAH1B3 inh – inhibitors of human PAFAH1B3; inhibition, % at 3.39 µM; 340,000 compounds, 0.28% hits; recombinant PAFAH1B3, FP-rhodamine probe, fluorescence polarization;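 active = inhibition above the screen-wide average of all tested compounds plus 3 SD, cut at about 25% in these data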
UCH37 DUB inh – blocks the human deubiquitinase UCH37 | purified proteasome/UCH37, Ub-AMC cleavage fluorescence | AID 588478 | inhibition, % (test concentration not listed) | 330,000 compounds, 0.33% hits;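 active = mean inhibition over replicate wells above about 20%, limit read from the data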
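Material: Human UCH37 enzyme supplied as purified proteasome complex | Schedule: 30 min compound-proteasome preincubation then 25 min substrate reaction, room temperature | Detection: AMC fluorescence from Ub-AMC cleavage, excitation 355 nm, emission 460 nm | Benchmarks: Wells without proteasome as full block, compound-free enzyme plus substrate as uninhibited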
GRIN3A LBD mod – NR3A (human) ligand-binding domain modulation. NR3A LBD differential scanning fluorimetry, Tm shift; 0% = protein alone, 100% = glycine-bound protein. Tm shift relative to glycine control, % at 25 µM. 340,000 compounds, 2.5% hits;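 active = melting temperature shift of at least 10% of the positive control shift, at one fixed dose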
PAFAH2 inh – inhibitors of human PAFAH2; Q99487; recombinant PAFAH2, FP-rhodamine activity probe, fluorescence polarization; inhibition, % at 3.39 µM; 340,000 compounds, 0.99% hits;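 active = inhibition above the mean over all tested compounds plus 3 SD, cut at about 30% in these data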;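 note: inhibitors block probe labeling of enzyme so polarization drops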
PAFAH1B2 FP inh – inhibitors of human PAFAH1B2; P68402; recombinant PAFAH1B2, FP-rhodamine activity probe, fluorescence polarization; inhibition, % at 3.39 µM; 340,000 compounds, 1.2% hits; AID 492953;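 active = inhibition above the mean of all tested compounds plus 3 SD, cut at about 24% in these data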
Large screens that a line does not name were inactive. Rows were chosen to be rich in hits. Some 4.8% of all compounds tested hit in one or more screens of this group.

NS(=O)(=O)c1cccc(NC(=O)COC(=O)CCSc2ccccc2)c1	pPAFAH inh 25
O=C(COC(=O)c1sc2cc(Cl)ccc2c1Cl)Nc1ncc(Cl)cc1Cl	none (no result: PAFAH1B3 inh, GRIN3A LBD mod, PAFAH2 inh, PAFAH1B2 FP inh)
CCC(=O)c1ccc(N2CCN(C(=O)c3cc([N+](=O)[O-])ccc3N3CCN(C)CC3)CC2)c(F)c1	GRIN3A LBD mod 14
Cc1ccccc1NC(=O)c1ccc2c(c1)OCCO2	none
C[C@H](CO)N1C[C@H](C)[C@@H](CN(C)S(=O)(=O)c2ccc(F)cc2)Oc2c(NS(=O)(=O)c3ccc(F)cc3)cccc2C1=O	none
CCN(CC)S(=O)(=O)c1ccc(NC(=O)COC(=O)c2cc(S(=O)(=O)Nc3ccc(OC)cc3)ccc2O)cc1	GRIN3A LBD mod 21
Cc1[nH]c2ccccc2c1C=NNC(=O)CNc1ccc2c(c1)OCO2	none (no result: pPAFAH inh, PAFAH1B3 inh, GRIN3A LBD mod, PAFAH2 inh, PAFAH1B2 FP inh)
COc1ccc(CCNc2ncnc3c2[nH]c2cc(OC)c(OC)cc23)cc1OC	pPAFAH inh 27.8 (no result: UCH37 DUB inh)
Cc1ccc(S(=O)(=O)CCC(=O)NCCN2C(=O)S/C(=C/c3ccc(F)cc3)C2=O)cc1	PAFAH1B2 FP inh 32.8
C#CCOc1c(Cl)cc(C=NO)cc1OC	none (no result: pPAFAH inh, PAFAH1B3 inh, GRIN3A LBD mod, PAFAH2 inh, PAFAH1B2 FP inh)
COc1cccc(/C=N/NC(=O)c2cc3cc([N+](=O)[O-])ccc3s2)c1O	GRIN3A LBD mod 12 (no result: UCH37 DUB inh)
CCn1c(=S)sc2c(=O)n(CC(=O)Nc3ccc(OC)c(Cl)c3)c(C)nc21	GRIN3A LBD mod 12
Cc1cccc(-c2cc(C(=O)Nc3sc(C)c(C)c3C(N)=O)c3ccccc3n2)c1	GRIN3A LBD mod 14.7
O=C(NN=Cc1ccccc1C(F)(F)F)c1ccc2nc[nH]c2c1	none (no result: pPAFAH inh, PAFAH1B3 inh, GRIN3A LBD mod, PAFAH2 inh, PAFAH1B2 FP inh)
O=C(Nc1ccccc1)N1CCCC(c2nc(-c3ccc(F)cc3)no2)C1 (stereo not given)	none
COC(=O)c1ccc(N2C(=O)CC(SCCN)C2=O)cc1 (stereo not given)	GRIN3A LBD mod 12.4
CC1(c2nnc(Cc3ccccc3)o2)CC(c2ccc(C#N)cc2)=NO1 (stereo not given)	none
O=C(O)c1ccc(C=NNc2nc(N3CCCCC3)nc(N3CCCCC3)n2)cc1	none (no result: pPAFAH inh, PAFAH1B3 inh, GRIN3A LBD mod, PAFAH2 inh, PAFAH1B2 FP inh)
Cc1ccc2nc(Cl)c(C=NNc3ccc(C(=O)O)cc3)cc2c1	none (no result: pPAFAH inh, PAFAH1B3 inh, GRIN3A LBD mod, PAFAH2 inh, PAFAH1B2 FP inh)
CC(C)c1cc(C(N)=O)c(NC(=O)c2cccc(COc3ccc(Cl)cc3)c2)s1	GRIN3A LBD mod 16.0
Cc1ccnc(SCC(=O)Nc2oc(-c3ccccc3)c(-c3ccccc3)c2C#N)n1	none
COc1ccc(S(=O)(=O)Nc2cccc3c2O[C@H](CN(C)Cc2ccc(-c4ccccc4)cc2)[C@@H](C)CN([C@H](C)CO)C3=O)cc1	none
O=C(CCCC(=O)Nc1ccccc1Br)NN=Cc1c(F)cccc1Cl	none (no result: pPAFAH inh, PAFAH1B3 inh, GRIN3A LBD mod, PAFAH2 inh, PAFAH1B2 FP inh)
O=C(COC(=O)c1ccc(S(=O)(=O)NCc2ccco2)cc1)Nc1ncc(Cl)cc1Cl	pPAFAH inh 25
O=C(COC(=O)C1CC2C=CC1C2)Nc1ccc2c(c1)OC(F)(F)O2 (stereo not given)	pPAFAH inh 26.4, PAFAH2 inh 46.1
COc1cc(C=NNC(=O)c2ccoc2C)ccc1OCCN1CCCCC1	none (no result: pPAFAH inh, PAFAH1B3 inh, GRIN3A LBD mod, PAFAH2 inh, PAFAH1B2 FP inh)
COc1cc(OC)cc(C(=O)Oc2ccc(/C=N/Nc3nc4ccccc4s3)cc2OC)c1	GRIN3A LBD mod 18 (no result: UCH37 DUB inh)
COc1ccc(C=NN2CCN(c3ccccc3OC)CC2)cc1Br	none (no result: pPAFAH inh, PAFAH1B3 inh, GRIN3A LBD mod, PAFAH2 inh, PAFAH1B2 FP inh)
O=C(/C=C/c1ccco1)NCC1CCCO1 (stereo not given)	none
CCn1c2ccccc2c2cc(NC(=O)C(C)C)ccc21	none
COc1ccc(NS(=O)(=O)c2cccc(C(=O)NCc3cccnc3)c2)cc1	pPAFAH inh 27
NC(=O)NC(=O)COC(=O)/C=C/c1cccs1	none
O=C(CSc1nc(-c2ccccc2)nc2ccc(F)cc12)Nc1cccc(C(=O)O)c1	GRIN3A LBD mod 12.4
O=C(Nc1ccc2sccc2c1)c1ccc(Cl)s1	GRIN3A LBD mod 23.4
Brc1ccc(-c2ccc(C=NNc3nncc(-c4ccccc4)n3)o2)cc1	none (no result: pPAFAH inh, PAFAH1B3 inh, GRIN3A LBD mod, PAFAH2 inh, PAFAH1B2 FP inh)
O=C(N/N=C/c1ccccn1)c1ccc(NC(=O)c2cccc([N+](=O)[O-])c2)cc1	none (no result: PAFAH1B3 inh, UCH37 DUB inh, PAFAH2 inh, PAFAH1B2 FP inh)
C#CCn1c(=NC(=O)c2cc(Cl)sc2Cl)sc2cc(S(N)(=O)=O)ccc21	GRIN3A LBD mod 31
O=C(NCc1cccs1)c1noc2c1CCCC2	GRIN3A LBD mod 11.2
